From ChEMBL document CHEMBL1128543, “Computer-aided design and synthesis of 5-substituted tryptamines and their pharmacology at the 5-HT1D receptor: discovery of compounds with potential anti-migraine properties” (J Med Chem, 1995)

Legend:
[1] = molecular target: 5-hydroxytryptamine receptor 2A (Homo sapiens) (UniProt P28223); details: Oryctolagus cuniculus
[2] = molecular target: T1, Adrenergic receptor alpha-2 (Rattus norvegicus, UniProt P22086+P19328+P22909); assay: Binding affinity against Alpha-2 adrenergic receptor in rat cortex using [3H]-idazoxan as radioligand
T1 sequence (P22086 whole entry): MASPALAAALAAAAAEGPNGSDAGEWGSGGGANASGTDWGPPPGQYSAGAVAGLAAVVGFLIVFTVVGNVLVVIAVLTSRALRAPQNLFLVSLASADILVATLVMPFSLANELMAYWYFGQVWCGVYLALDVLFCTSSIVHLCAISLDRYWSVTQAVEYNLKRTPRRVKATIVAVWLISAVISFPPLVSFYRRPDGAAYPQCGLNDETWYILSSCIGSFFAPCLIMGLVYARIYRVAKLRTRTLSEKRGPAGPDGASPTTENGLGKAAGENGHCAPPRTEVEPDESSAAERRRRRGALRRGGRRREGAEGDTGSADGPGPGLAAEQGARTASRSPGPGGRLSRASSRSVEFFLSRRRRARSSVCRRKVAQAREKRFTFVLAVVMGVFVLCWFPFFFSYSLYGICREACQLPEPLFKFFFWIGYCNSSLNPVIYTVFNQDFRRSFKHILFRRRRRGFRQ
T1 sequence (P19328 whole entry): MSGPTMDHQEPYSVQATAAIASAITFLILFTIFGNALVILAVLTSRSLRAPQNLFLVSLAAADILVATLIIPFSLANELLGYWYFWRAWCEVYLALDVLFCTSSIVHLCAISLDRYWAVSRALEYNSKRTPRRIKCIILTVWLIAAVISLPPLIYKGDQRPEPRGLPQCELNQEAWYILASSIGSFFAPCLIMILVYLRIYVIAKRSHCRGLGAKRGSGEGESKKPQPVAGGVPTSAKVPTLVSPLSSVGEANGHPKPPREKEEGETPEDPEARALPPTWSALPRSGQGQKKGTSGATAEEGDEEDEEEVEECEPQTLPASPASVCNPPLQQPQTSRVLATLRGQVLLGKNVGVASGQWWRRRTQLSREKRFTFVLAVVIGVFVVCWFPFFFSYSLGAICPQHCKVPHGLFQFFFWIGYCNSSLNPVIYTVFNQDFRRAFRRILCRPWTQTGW
T1 sequence (P22909 whole entry): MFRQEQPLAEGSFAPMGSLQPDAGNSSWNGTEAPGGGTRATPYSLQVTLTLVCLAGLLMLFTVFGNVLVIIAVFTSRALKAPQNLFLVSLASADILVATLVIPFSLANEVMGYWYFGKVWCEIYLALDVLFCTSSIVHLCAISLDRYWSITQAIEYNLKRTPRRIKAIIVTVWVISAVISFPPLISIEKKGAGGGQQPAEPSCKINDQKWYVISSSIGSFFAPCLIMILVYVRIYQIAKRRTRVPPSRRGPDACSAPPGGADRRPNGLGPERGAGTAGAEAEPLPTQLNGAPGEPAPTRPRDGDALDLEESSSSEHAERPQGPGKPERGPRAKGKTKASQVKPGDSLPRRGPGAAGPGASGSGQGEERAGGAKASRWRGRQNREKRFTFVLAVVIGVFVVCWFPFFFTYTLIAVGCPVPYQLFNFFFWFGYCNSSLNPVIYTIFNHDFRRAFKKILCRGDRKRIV
Procedure, shortened: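 Competition binding on rat cortex with [³H]idazoxan (7 nM, about K_D) against a wide test range run in duplicate. Incubation was 30 min at 27 °C in 50 mM Tris-HCl, 5 mM CaCl₂, 0.1% ascorbate and 10 mM pargyline. Assays were ended by rapid filtration and read by scintillation. Values are pK_i or pIC₅₀, mean of n ≥ 3.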

[3] = molecular target: T2, 5-hydroxytryptamine receptor 1A (Homo sapiens) (UniProt P08908); assay: Binding affinity against 5-hydroxytryptamine 1 receptor using rabbit jugular vein assay in the presence of endothelium; details: Oryctolagus cuniculus; target entry is the homologue from another species
T2 sequence (whole entry): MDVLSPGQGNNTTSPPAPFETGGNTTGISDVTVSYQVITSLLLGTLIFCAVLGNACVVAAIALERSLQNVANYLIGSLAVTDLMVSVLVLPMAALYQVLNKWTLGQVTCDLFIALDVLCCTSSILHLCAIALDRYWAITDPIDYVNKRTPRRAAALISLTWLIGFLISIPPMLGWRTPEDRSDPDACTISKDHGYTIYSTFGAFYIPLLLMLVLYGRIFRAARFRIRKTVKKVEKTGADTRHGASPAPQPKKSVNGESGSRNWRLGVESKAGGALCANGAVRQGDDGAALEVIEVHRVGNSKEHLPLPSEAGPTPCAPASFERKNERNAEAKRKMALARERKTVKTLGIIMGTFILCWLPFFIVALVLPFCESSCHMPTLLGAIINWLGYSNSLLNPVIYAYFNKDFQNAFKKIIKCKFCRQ

5-hydroxytryptamine receptor 2A (Homo sapiens), sequence (P28223 whole entry): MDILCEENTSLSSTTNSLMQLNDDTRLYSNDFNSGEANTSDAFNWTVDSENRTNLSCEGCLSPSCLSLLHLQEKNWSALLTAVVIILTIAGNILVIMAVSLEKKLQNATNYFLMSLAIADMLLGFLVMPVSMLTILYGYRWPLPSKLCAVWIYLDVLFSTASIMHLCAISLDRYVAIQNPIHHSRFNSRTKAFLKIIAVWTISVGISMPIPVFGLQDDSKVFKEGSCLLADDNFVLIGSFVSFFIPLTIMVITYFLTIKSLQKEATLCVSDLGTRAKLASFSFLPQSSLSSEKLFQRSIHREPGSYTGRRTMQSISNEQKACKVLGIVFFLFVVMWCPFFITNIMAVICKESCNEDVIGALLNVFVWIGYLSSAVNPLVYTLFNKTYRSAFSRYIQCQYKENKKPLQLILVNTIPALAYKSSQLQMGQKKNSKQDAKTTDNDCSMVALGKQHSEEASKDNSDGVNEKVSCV

p[A50] [1]: 6.6 | Kd [2]: 7 nM | p[A50] [3]: 6.45
Structure (SMILES): CN(C)CCc1c[nH]c2ccc(C[C@H]3COC(=O)N3)cc12 [ZOLMITRIPTAN]
